According to ChEMBL document CHEMBL3525996, “Deuterium isotope effects on drug pharmacokinetics. I. System-dependent effects of specific deuteration with aldehyde oxidase cleared drugs” (Drug Metab Dispos, 2012):

Legend:
aldehyde oxidase = test: Activity of guinea pig cytosolic aldehyde oxidase; conditions: cytosol (aldehyde oxidase)
[1] = AUC in Hartley guinea pig at 5 mg/kg, iv; assay type: ADME, organism-based, Cavia porcellus; design: dose 5 mg/kg, route intravenous; conditions: plasma
Outline: (§1)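 A 1:1 deuterio/proto mixture, ~10 mg/kg total (5 mg/kg per isotopic form), was given orally in water or as an IV bolus via the jugular vein in saline. Animals were male Hartley guinea pigs (325–350 g) or male Sprague-Dawley rats (250–300 g). Carotid blood was sampled from 10 min to 6 h, and plasma was analysed by LC-MS/MS MRM. AUC and t1/2 were calculated between the first and last measured points.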

[2] = AUC in Sprague-Dawley rat at 5 mg/kg, iv; assay type: ADME, organism-based; design: dose 5 mg/kg, route intravenous; conditions: plasma; outline: as §1
[3] = AUC in Sprague-Dawley rat at 5 mg/kg, po; assay type: ADME, organism-based; design: dose 5 mg/kg, route oral; conditions: plasma; outline: as §1
[4] = Cmax in Hartley guinea pig at 5 mg/kg, po; assay type: ADME, organism-based, Cavia porcellus; design: dose 5 mg/kg, route oral; conditions: in vivo; outline: as §1
[5] = Cmax in Sprague-Dawley rat at 5 mg/kg, po; assay type: ADME, organism-based; design: dose 5 mg/kg, route oral; conditions: in vivo; outline: as §1
[6] = AUC in Hartley guinea pig at 5 mg/kg, po; assay type: ADME, organism-based, Cavia porcellus; design: dose 5 mg/kg, route oral; conditions: plasma; outline: as §1
[7] = AUC in Sprague-Dawley rat at 1 mg/kg, iv; assay type: ADME, organism-based; design: dose 1 mg/kg, route intravenous; conditions: plasma
Outline: (§2)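 Male Hartley guinea pigs (325–350 g) or male Sprague-Dawley rats (250–300 g) received a 1:1 deuterio/proto mixture. Oral dose was ~5 mg/kg total (2.5 mg/kg per isotopomer) in water; IV bolus via the jugular vein was ~2 mg/kg total (1 mg/kg per isotopomer) in saline. Carotid blood was drawn between 10 min and 6 h, and plasma was assayed by LC-MS/MS. AUC and t1/2 cover only the first to last measured time points.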

[8] = Half life in Hartley guinea pig at 1 mg/kg, iv; assay type: ADME, organism-based, Cavia porcellus; design: dose 1 mg/kg, route intravenous; conditions: in vivo; outline: as §2
[9] = AUC in Hartley guinea pig at 1 mg/kg, iv; assay type: ADME, organism-based, Cavia porcellus; design: dose 1 mg/kg, route intravenous; conditions: plasma; outline: as §2
[10] = Cmax in Hartley guinea pig at 2.5 mg/kg, po; assay type: ADME, organism-based, Cavia porcellus; design: dose 2.5 mg/kg, route oral; conditions: in vivo; outline: as §2
[11] = AUC in Sprague-Dawley rat at 2.5 mg/kg, po; assay type: ADME, organism-based; design: dose 2.5 mg/kg, route oral; conditions: plasma; outline: as §2
[12] = Half life in Hartley guinea pig at 2.5 mg/kg, po; assay type: ADME, organism-based, Cavia porcellus; design: dose 2.5 mg/kg, route oral; conditions: in vivo; outline: as §2
[13] = Half life in Sprague-Dawley rat at 1 mg/kg, iv; assay type: ADME, organism-based; design: dose 1 mg/kg, route intravenous; conditions: in vivo; outline: as §2
[14] = Half life in Sprague-Dawley rat at 2.5 mg/kg, po; assay type: ADME, organism-based; design: dose 2.5 mg/kg, route oral; conditions: in vivo; outline: as §2
[15] = Cmax in Sprague-Dawley rat at 2.5 mg/kg, po; assay type: ADME, organism-based; design: dose 2.5 mg/kg, route oral; conditions: in vivo; outline: as §2
[16] = AUC in Hartley guinea pig at 2.5 mg/kg, po; assay type: ADME, organism-based, Cavia porcellus; design: dose 2.5 mg/kg, route oral; conditions: plasma; outline: as §2

SMILES | Km (aldehyde oxidase) | AUC [1] | AUC [2] | AUC [3] | Cmax [4] | Cmax [5] | AUC [6] | AUC [7] | half-life [8] | AUC [9] | Cmax [10] | AUC [11] | half-life [12] | half-life [13] | half-life [14] | Cmax [15] | AUC [16]
[2H]c1ccc2ccccc2n1 | 193 µM | – | – | – | – | – | – | – | – | – | – | – | – | – | – | – | –
[2H]c1nnc(N2CCC(OC(=O)NCC)CC2)c2cc(OC)c(OC)cc12 | – | 0.206 µg·h/mL | 1.27 µg·h/mL | 3.72 µg·h/mL | 0.161 µg/mL | 1.77 µg/mL | 0.096 µg·h/mL | – | – | – | – | – | – | – | – | – | –
[2H]c1ccc2c(-n3ncc(C(=O)NC(=N)N)c3C3CC3)cccc2n1 | – | – | – | – | – | – | – | 0.0774 µg·h/mL | 30 min | 0.0407 µg·h/mL | 0.0233 µg/mL | 0.0127 µg·h/mL | 30 min | 30 min | 18 min | 0.0184 µg/mL | 0.0257 µg·h/mL
CCNC(=O)OC1CCN(c2nncc3cc(OC)c(OC)cc23)CC1 [CARBAZERAN] | – | 0.0356 µg·h/mL | 0.509 µg·h/mL | 1.63 µg·h/mL | 0.0098 µg/mL | 1.15 µg/mL | 0.00425 µg·h/mL | – | – | – | – | – | – | – | – | – | –
c1ccc2ncccc2c1 [QUINOLINE] | 212 µM | – | – | – | – | – | – | – | – | – | – | – | – | – | – | – | –
N=C(N)NC(=O)c1cnn(-c2cccc3ncccc23)c1C1CC1 [ZONIPORIDE] | – | – | – | – | – | – | – | 0.0744 µg·h/mL | 30 min | 0.0232 µg·h/mL | 0.0265 µg/mL | 0.0197 µg·h/mL | 30 min | 24 min | 18 min | 0.0247 µg/mL | 0.0222 µg·h/mL
